Measurements taken from ChEMBL document CHEMBL3120121, “Insights on pregnane-X-receptor modulation. Natural and semisynthetic steroids from Theonella marine sponges” (Eur J Med Chem, 2014).

Columns and labels:
Type in all cases: cell-based
[1] = molecular target: T1, Nuclear receptor subfamily 1 group I member 2 (Homo sapiens, UniProt O75469); test: Partial agonist activity at human full-length PXR transfected in human HepG2 cells co-transfected with RXR assessed as reversal of rifaximin-induced transactivation at 50 uM after 18 hrs by luciferase reporter gene assay; details: hepg2, 18 h
T1 sequence (O75469 whole entry): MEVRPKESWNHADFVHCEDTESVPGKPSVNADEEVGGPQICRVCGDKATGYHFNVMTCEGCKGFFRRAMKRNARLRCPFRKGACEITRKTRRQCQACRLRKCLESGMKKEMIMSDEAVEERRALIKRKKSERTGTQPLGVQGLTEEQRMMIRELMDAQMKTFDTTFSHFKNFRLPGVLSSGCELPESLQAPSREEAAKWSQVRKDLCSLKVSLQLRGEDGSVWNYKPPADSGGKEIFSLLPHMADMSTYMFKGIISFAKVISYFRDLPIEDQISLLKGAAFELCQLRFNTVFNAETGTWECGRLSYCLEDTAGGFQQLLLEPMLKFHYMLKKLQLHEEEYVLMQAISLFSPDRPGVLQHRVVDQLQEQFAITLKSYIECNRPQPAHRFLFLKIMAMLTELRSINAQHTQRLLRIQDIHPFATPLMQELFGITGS
In short: (§1)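 HepG2 cells cotransfected with pSG5-hPXRT1, pSG5-RXR, pCMV-βgal and pGL3(henance)PXRE reporter. At 24 h post-transfection, primed 18 h with compound at 50 plus rifaximin at 10 (antagonist mode). Luciferase luminescence measured in lysates and normalized to β-galactosidase activity. Significance p < 0.05 vs rifaximin.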

[2] = molecular target: T1, Nuclear receptor subfamily 1 group I member 2; test: Agonist activity at human full-length PXR transfected in human HepG2 cells co-transfected with pSG5-RXR assessed as induction of transactivation by dual-luciferase reporter gene assay; details: for Activity: human, hepg2
In short: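 HepG2 cells grown at 37 °C in MEM with Earle's salts, 10% FBS, 1% L-glutamine, 1% penicillin/streptomycin, seeded at 5 × 10^4 cells/well. Cotransfected with pSG5-hPXRT1, pSG5-RXR, pGL4.70-Renilla and pGL3(henance)PXRE reporter. Treated with rising concentrations (1, 10, 50) with rifaximin as positive control. Dual-luciferase readout; firefly RLU divided by Renilla RLU; EC50 from concentration–response curve.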

[3] = molecular target: T1, Nuclear receptor subfamily 1 group I member 2; test: Antagonist activity at human full-length PXR transfected in human HepG2 cells co-transfected with pSG5-RXR assessed as reversal of rifaximin-induced transactivation at 10 to 25 uM after 18 hrs by luciferase reporter gene assay; details: hepg2, 18 h
In short: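 Dose–response antagonism test in a luciferase reporter assay: transfected HepG2 cells received compound at 10, 25 or 50 together with rifaximin 10 to assess reversal of rifaximin-driven PXR transactivation.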

[4] = molecular target: T1, Nuclear receptor subfamily 1 group I member 2; test: Antagonist activity at human full-length PXR transfected in human HepG2 cells co-transfected with pSG5-RXR assessed as reversal of rifaximin-induced transactivation at 50 uM after 18 hrs by luciferase reporter gene assay; details: hepg2, 18 h; in short: as §1

Row | Activity [1] | EC50 [2] [µM] | Activity [2] | Activity [3] | Activity [4] | Structure (SMILES)
1 | Active | 18 | Dose-dependent effect |  |  | CC(C)[C@H](C)CC[C@@H](C)[C@H]1CCC2=C3CC[C@H]4[C@H](C)[C@H](O)CC[C@]4(C)[C@H]3CC[C@@]21C
2 | Active |  |  | Not Active | Active | CC(C)[C@H](C)CC[C@@H](C)[C@H]1CCC2=C3CC[C@H]4[C@@H](C)[C@@H](O)CC[C@]4(C)[C@H]3CC[C@@]21C
3 | Active | 21 | Dose-dependent effect |  |  | C=C1[C@@H](O)CC[C@@]2(C)[C@H]1CCC1=C3CC[C@H]([C@H](C)CCC=C(C)C)[C@@]3(C)CC[C@@H]12
